Laboratory results from paper PMC5839499 (Biomolecules & Therapeutics, 2018).
“Also recorded” adds a separate entry of the source.

Columns and labels:
[1] = test system: DIO mice; assay: Oral glucose tolerance test, repeat administration for 4 weeks in DIO mice; format: in vivo
Procedure, shortened: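 17-week-old male DIO mice were dosed orally once daily for 4 weeks with vehicle (0.5% methyl cellulose), test compound, MBX2982 10 mg/kg, linagliptin 1 mg/kg, or combinations. OGTT was run on days 1 and 29 in overnight-fasted mice: dose, then an oral 2 g/kg glucose bolus 30 min later. Tail-vein glucose was read by glucometer at 0–120 min, and AUC0–2h was calculated.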

[2] = target: T1, human GPR119 (Homo sapiens, UniProt Q8TDV5); assay: cAMP accumulation assay; format: cell-based
T1 sequence (Q8TDV5 1-335): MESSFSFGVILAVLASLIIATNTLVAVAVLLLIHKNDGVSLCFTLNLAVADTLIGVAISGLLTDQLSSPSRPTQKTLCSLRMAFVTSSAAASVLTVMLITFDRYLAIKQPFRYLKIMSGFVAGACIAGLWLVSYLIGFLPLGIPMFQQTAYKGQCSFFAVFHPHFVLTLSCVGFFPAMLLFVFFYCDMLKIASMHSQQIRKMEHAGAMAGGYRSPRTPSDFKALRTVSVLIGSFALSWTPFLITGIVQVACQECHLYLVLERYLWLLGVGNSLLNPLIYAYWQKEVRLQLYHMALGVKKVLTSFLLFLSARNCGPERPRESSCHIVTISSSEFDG
Procedure, shortened: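 CHO-K1 cells carry doxycycline-inducible human GPR119 and a CRE-driven beta-lactamase reporter. Cells were seeded at 10⁴ cells/well, induced with doxycycline 1 ug/mL, and treated 5 h with test compound at varying concentrations (DMSO stocks diluted in medium). cAMP was read by ratiometric FRET beta-lactamase substrate, in triplicate per concentration, from ≥3 independent experiments.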

[3] = test system: GLUTag cells; assay: GLP-1 release assay; format: cell-based, murine
Procedure, shortened: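 GLUTag cells (DMEM, 10% FBS) were seeded at 10⁵ cells/well and grown 48 h. They were washed twice with serum-free DMEM, then exposed to 0.1 uM test compound in serum-free DMEM at 37°C for 120 min. Supernatant was clarified by 5-min centrifugation, and GLP-1 was measured by ELISA in triplicate.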

[4] = test system: HIT-T15 cells; assay: Insulin release assay; format: cell-based, hamster
Procedure, shortened: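 HIT-T15 cells were seeded at 2×10⁵ cells/well and grown 48 h. They were washed in Krebs-Ringer bicarbonate buffer (pH 7.4, 0.2% BSA) and preincubated 60 min at 37°C with 5 mM glucose. Stimulation was with 0.1 uM test compound at 15 mM glucose, 60 min, 37°C; GSIS used 100 nM at 0, 3 and 15 mM glucose, 1 h. Supernatant insulin was measured by ELISA in triplicate.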

[5] = test system: HIT-T15, GLUTag, and HepG2; assay: Cytotoxicity assay; format: cell-based; conditions: MTT, 48 h
Procedure, shortened: (§1)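 MTT assay. Cells were seeded at 2–3×10⁴ cells/well and cultured 24 h. Test compound was added at a final 0.1–100 μM for 48 h. MTT (5 mg in PBS, pH 7.2) was added for 4 h at 37°C, then DMSO. Absorbance was read at 540 nm; % viability = treated/untreated absorbance ×100; n=3.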

[6] = Pharmacokinetics of YH18968 in normal mice; format: in vivo, C57BL/6J mice; conditions: male, C57BL/6J, mouse, plasma
Procedure, shortened: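 Overnight-fasted 8-week-old male C57BL/6J mice, with free access to water, received 1 mg/kg iv via tail vein or oral doses of 1, 10 and 100 mg/kg as a suspension in 0.5% methyl cellulose; n=2 per time point. Plasma underwent protein precipitation and LC-MS/MS quantification. Parameters, including F, came from non-compartmental analysis.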

[7] = test system: normal C57BL/6J mice; assay: Oral glucose tolerance test, single administration in normal mice; format: in vivo
[8] = test system: normal C57BL/6J mice; assay: Blood active GLP-1 levels after single oral administration in normal mice; format: in vivo; conditions: 10 mg/kg oral, 30 minutes after administration, overnight-fasted mice
Procedure, shortened: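 Overnight-fasted male C57BL/6J mice (n=6) got a single oral dose of test compound, alone or with linagliptin (1 mg/kg). The control got 0.5% methyl cellulose vehicle. Blood was drawn 30 min after dosing, and active GLP-1 was measured against the vehicle group.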

[9] = Aqueous solubility in the buffer; format: physicochemical
[10] = Cytotoxicity assay; format: cell-based; conditions: mouse, GLUTag L cells
Procedure, shortened: as §1

[11] = Cytotoxicity assay; format: cell-based; conditions: human, HepG2 cells
Procedure, shortened: as §1

With `CC#CCn1c(N2CCC[C@@H](N)C2)nc2c1c(=O)n(Cc1nc(C)c3ccccc3n1)c(=O)n2C` [linagliptin, reference compound] the “AUC blood glucose level in OGTT” value ([1]; 1 mg/kg of linagliptin, DIO mice) was “near normal range”.

With `CC(C)c1nc(N2CCN(c3ncc(-c4ccc(-n5cnn([C@H]6CCOC6)c5=O)c(F)c4)cc3C#N)CC2)no1` [YH18968, (S)-5-(3-fluoro-4-(5-oxo-1-(tetrahydrofuran-3-yl)-1,5-dihydro-4H-1,2,4-triazol-4-yl)phenyl)-2-(4-(5-isopropyl-1,2,4-oxadiazol-3-yl)piperazin-1-yl)nicotinonitrile] the EC50 [2] was 2.8 nM, the “potency on human GPR119 relative to MBX2982” value ([2]; more potent than MBX2982 (EC50 11.2 nM, same assay)) was “approximately 4 fold” and the “potency of human GPR119 activation relative to MBX2982” value ([2]; more potent than the reported effect of MBX2982 (EC50 8.33 nM, HEK293)) was “approximately 3 fold”. The GLP-1 secretion ([3]; GLUTag cell, 0.1 uM, 120 min) was 2.3 fold, the EC50 ([3]; Mus musculus, GLUTag, read-out: EC50, GLP-1 secretion) was 0.1 nM and the “glucose-stimulated insulin secretion (GSIS)” value ([4]; 100 nM, 3 and 15 mM glucose, 1 h) was “enhanced in a glucose-dependent manner”. The “insulin release without glucose” value ([4]; 100 nM, cells incubated without glucose, 1 h) was “no effect”, the insulin secretion ([4]; HIT-T15 cell, 0.1 uM, 15 mM glucose, 60 min) was 1.9 fold and the “concentration up to which cytotoxicity was not observed” value [5] was 5 µM. For the same molecule, the AUC(0-inf) ([6]; iv, 1 mg/kg) was 1620 ng·h/mL, the AUC(0-t) ([6]; iv, 1 mg/kg) was 1380 ng·h/mL and the MRT ([6]; iv, 1 mg/kg) was 3.4 h. For the same molecule, the Vd ([6]; iv, 1 mg/kg) was 2.11 L/kg, the clearance ([6]; iv, 1 mg/kg) was 10.3 mL/min/kg and the Tmax ([6]; po) was 30 min. For the same molecule, the bioavailability ([6]; po) was 4.8 to 40%, the AUC(0-inf) ([6]; po, 1 mg/kg) was 720 ng·h/mL and the AUC(0-t) ([6]; po, 1 mg/kg) was 550 ng·h/mL. It also gave a Cmax ([6]; po, 1 mg/kg) of 169 ng/mL, a Tmax ([6]; po, 1 mg/kg) of 30 min and a bioavailability ([6]; po, 1 mg/kg) of 40%. The half-life ([6]; po, 1 mg/kg) was 186 min, the AUC(0-inf) ([6]; po, 10 mg/kg) was 2960 ng·h/mL and the AUC(0-t) ([6]; po, 10 mg/kg) was 2470 ng·h/mL. The Cmax ([6]; po, 10 mg/kg) was 760 ng/mL, the Tmax ([6]; po, 10 mg/kg) was 30 min and the bioavailability ([6]; po, 10 mg/kg) was 18%. For the same molecule, the half-life ([6]; po, 10 mg/kg) was 156 min, the AUC(0-inf) ([6]; po, 100 mg/kg) was 15800 ng·h/mL and the AUC(0-t) ([6]; po, 100 mg/kg) was 6540 ng·h/mL. It also gave a Cmax ([6]; po, 100 mg/kg) of 1470 ng/mL, a Tmax ([6]; po, 100 mg/kg) of 30 min and a bioavailability ([6]; po, 100 mg/kg) of 4.8%. For the same molecule, the half-life ([6]; po, 100 mg/kg) was 552 min, the “AUC for blood glucose in OGTT versus vehicle control” value ([7]; single oral 0.1, 1, and 10 mg/kg, dose-dependent) was “significantly lowered” and the “glucose lowering effect compared with 30 mg/kg of MBX2982” value ([7]; single oral 1 and 10 mg/kg) was “more potent glucose lowering effects”. The “increase of active GLP-1 levels compared to the vehicle control” value [8] was 2.7 fold, the “AUC for blood glucose in OGTT versus vehicle control, day 1” value ([1]; 1 mg/kg oral once daily, day 1, DIO mice) was “significantly lowered; also recorded: significant decrease” and the “glucose lowering effect compared with 10 mg/kg of MBX2982, day 1” value ([1]; 1 mg/kg oral, day 1, DIO mice) was “more potent glucose lowering effect”. The aqueous solubility [9] was “poor”.

Work on `CCc1cnc(N2CCC(c3nc(COc4ccc(-n5cnnn5)cc4)cs3)CC2)nc1` [MBX2982, reference compound] yielded an EC50 [2] of 11.2 nM, a CC50 at 48 h [10] of 12.2 µM and a CC50 at 48 h [11] of 15.9 µM. For the same molecule, the “concentration up to which cytotoxicity was not observed” value [5] was 1 µM.
